Results reported in ChEMBL document CHEMBL3124940, “Design, synthesis and biological evaluation of D-ring opened galantamine analogs as multifunctional anti-Alzheimer agents” (Eur J Med Chem, 2014).
Calls of active or inactive are those of the source. No cut-off for these calls is given here.

Tests used:
Rattus norvegicus [1] = assay: Toxicity in Wistar rat assessed as total glutathione level in kidney at 1 umol/100 g body weight, ip by fluorometric analysis relative to control; type: organism-based; conditions: in vivo
In short: (§1)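 Rats dosed i.p.; tissues taken after 24 h. For GSH/GSSG, tissue homogenized in 11 volumes of 0.2 M sodium phosphate (5 mM EDTA, pH 8.0) plus 4 volumes of 25% metaphosphoric acid and centrifuged 12 000 × g, 4 °C, 30 min; supernatant read photometrically (GSH) or fluorometrically (GSSG). Lipid peroxidation products measured as TBARS in 19-volume ice-cold saline homogenates, fluorometrically.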

Rattus norvegicus [2] = assay: Toxicity in Wistar rat assessed as kidney weight at 6 umol/100 g body weight, ip relative to control; type: organism-based; conditions: in vivo
Rattus norvegicus [3] = assay: Toxicity in Wistar rat assessed as lipidperoxidation product level in brain at 6 umol/100 g body weight, ip by fluorometric analysis relative to control; type: organism-based; conditions: in vivo; in short: as §1
Rattus norvegicus [4] = assay: Toxicity in Wistar rat assessed as lipidperoxidation product level in brain at 1 umol/100 g body weight, ip by fluorometric analysis relative to control; type: organism-based; conditions: in vivo; in short: as §1
Rattus norvegicus [5] = assay: Toxicity in Wistar rat assessed as total glutathione level in brain at 6 umol/100 g body weight, ip by fluorometric analysis relative to control; type: organism-based; conditions: in vivo; in short: as §1
Rattus norvegicus [6] = assay: Toxicity in Wistar rat assessed as total glutathione level in brain at 1 umol/100 g body weight, ip by fluorometric analysis relative to control; type: organism-based; conditions: in vivo; in short: as §1
Rattus norvegicus [7] = assay: Toxicity in Wistar rat assessed as GSSG level in brain at 1 umol/100 g body weight, ip by fluorometric analysis relative to control; type: organism-based; conditions: in vivo; in short: as §1
Rattus norvegicus [8] = assay: Toxicity in Wistar rat assessed as GSH level in brain at 6 umol/100 g body weight, ip by fluorometric analysis relative to control; type: organism-based; conditions: in vivo
Rattus norvegicus [9] = assay: Toxicity in Wistar rat assessed as ethoxycoumarin-O-deethylation activity in liver measured as 7-hydroxycoumarin level at 6 umol/100 g body weight, ip by fluorometric analysis relative to control; type: organism-based; conditions: in vivo
Rattus norvegicus [10] = assay: Toxicity in Wistar rat assessed as total glutathione level in liver at 6 umol/100 g body weight, ip by fluorometric analysis relative to control; type: organism-based; conditions: in vivo
In short: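 Rats were dosed, killed 24 h later, and liver and other tissues were taken. Samples were homogenized in 11 vol 0.2 M sodium phosphate (5 mM EDTA, pH 8.0) plus 4 vol 25% metaphosphoric acid, then spun at 12 000 × g, 4 °C, 30 min. GSH was read photometrically and GSSG fluorometrically in the supernatant, alongside total glutathione.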

Rattus norvegicus [11] = assay: Toxicity in Wistar rat assessed as total glutathione level in liver at 1 umol/100 g body weight, ip by fluorometric analysis relative to control; type: organism-based; conditions: in vivo; in short: as §1
Rattus norvegicus [12] = assay: Toxicity in Wistar rat assessed as GSSG level in liver at 6 umol/100 g body weight, ip by fluorometric analysis relative to control; type: organism-based; conditions: in vivo; in short: as §1
Rattus norvegicus [13] = assay: Toxicity in Wistar rat assessed as GSH level in liver at 6 umol/100 g body weight, ip by fluorometric analysis relative to control; type: organism-based; conditions: in vivo
Rattus norvegicus [14] = assay: Toxicity in Wistar rat assessed as liver weight at 6 umol/100 g body weight, ip relative to control; type: organism-based; conditions: in vivo
Rattus norvegicus [15] = assay: Toxicity in Wistar rat assessed as body weight at 1 umol/100 g body weight, ip relative to control; type: organism-based; conditions: in vivo
Rattus norvegicus [16] = assay: Antialzheimer activity in Wistar rat scopolamine-induced cognition impairment model assessed as decrease in amount of errors plus baits not found during exploration at 1 umol/100 g body weight, ip treated for 5 mins prior to scopolamine-challenge measured after 20 to 120 mins by eight-arm radial maze test; type: functional, organism-based
In short: (§2)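 Female 60-day-old Wistar rats (Han:Wist) trained in an eight-arm radial maze to error-free trials under 60 s on three consecutive days; each animal served as its own control. Test agent given i.p. in saline 5 min before scopolamine (0.05 mg/100 g b. wt., i.p. in saline). Errors plus baits not found after 10 min, and total searching time, recorded before and 20, 60, 120 min after scopolamine; n = 14, mean ± SEM.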

[17] = Induction of nitric oxide release in PBS at 100 uM at pH 7.4 after 24 hrs by Griess method relative to control; type: physicochemical; conditions: buffer, pH 7.4, 24 h
In short: (§3)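 Test compound at 100 µM in phosphate buffer pH 7.4, alone or with 90 µL rat serum added, incubated 37 °C for 24 h. Griess reagent added, then 30 min at 37 °C with gentle shaking; absorbance read at 540 nm and blank-corrected. Nitrite quantified against an NaNO2 calibration curve and expressed as % of a theoretical 1 mol NO per mol nitrate; n = 3.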

[18] = Induction of nitric oxide release in PBS at 100 uM at pH 7.4 after 24 hrs by Griess method in presence of rat serum; type: physicochemical; conditions: pH 7.4, 24 h; in short: as §3
[19] = target: Amyloid-beta precursor protein (Homo sapiens) (UniProt P05067); assay: Inhibition of amyloid beta (1 to 42) aggregation (unknown origin) at 5 uM after 1 hr by thioflavin T fluorescence assay
In short: (§4)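 Aβ42 stock (200 µM in DMSO) centrifuged 12,000 rpm for 10 min; supernatant used. Compound (2 µL of 0.2–4.0 mM DMSO stock) and 2 µL Aβ42 stock added to 76 µL PBS pH 7.4, incubated 1 h at room temperature. 80 µL of 5 µM ThT in 50 mM glycine-NaOH pH 8.5 then added; fluorescence read at excitation 430 nm, emission 488 nm.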

[20] = target: Amyloid-beta precursor protein (Homo sapiens) (UniProt P05067); assay: Inhibition of amyloid beta (1 to 42) aggregation (unknown origin) at 50 uM after 1 hr by thioflavin T fluorescence assay relative to control; in short: as §4
[21] = target: Amyloid-beta precursor protein (Homo sapiens) (UniProt P05067); assay: Inhibition of amyloid beta (1 to 42) aggregation (unknown origin) at 50 uM after 6 days by atomic force microscopic analysis
In short: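 Compound (2.5 µL of 1.0 mM) and 2.5 µL of 200 µM Aβ42 added to 45 µL PBS (20% TFE, pH 7.4); the control lacks compound. Incubated 37 °C for 6 days, then 3 µL deposited on freshly cleaved mica for 5 min, blown dry and imaged by atomic force microscopy.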

PC-12 = assay: Neuroprotective activity in rat PC12 cells assessed as decrease in amyloid beta (1 to 42)-induced cytotoxicity after 24 hrs by MTT assay; type: functional, cell-based
In short: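 PC12 cells in F-12 with 10% FBS at 37 °C, 5% CO2, plated at 2000 cells/well and grown 24 h. Compound added (final 0.008–10 µM, DMSO below 0.5%) with Aβ42 (final 5 µM), 24 h at 37 °C. Aβ42 prepared by HFIP treatment, dried, taken up to 100 µM in F-12 and held 4 °C for 24 h. MTT for 4 h, DMSO solubilization, read at 540 nm; reported as % of control, three independent trials, mean ± SEM.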

Rattus norvegicus [22] = assay: Antialzheimer activity in Wistar rat scopolamine-induced cognition impairment model assessed as total exploration time at 1 umol/100 g body weight, ip treated for 5 mins prior to scopolamine-challenge by eight-arm radial maze test relative to control; type: functional; in short: as §2

Chain of Amyloid-beta precursor protein (Homo sapiens) (P05067 whole entry): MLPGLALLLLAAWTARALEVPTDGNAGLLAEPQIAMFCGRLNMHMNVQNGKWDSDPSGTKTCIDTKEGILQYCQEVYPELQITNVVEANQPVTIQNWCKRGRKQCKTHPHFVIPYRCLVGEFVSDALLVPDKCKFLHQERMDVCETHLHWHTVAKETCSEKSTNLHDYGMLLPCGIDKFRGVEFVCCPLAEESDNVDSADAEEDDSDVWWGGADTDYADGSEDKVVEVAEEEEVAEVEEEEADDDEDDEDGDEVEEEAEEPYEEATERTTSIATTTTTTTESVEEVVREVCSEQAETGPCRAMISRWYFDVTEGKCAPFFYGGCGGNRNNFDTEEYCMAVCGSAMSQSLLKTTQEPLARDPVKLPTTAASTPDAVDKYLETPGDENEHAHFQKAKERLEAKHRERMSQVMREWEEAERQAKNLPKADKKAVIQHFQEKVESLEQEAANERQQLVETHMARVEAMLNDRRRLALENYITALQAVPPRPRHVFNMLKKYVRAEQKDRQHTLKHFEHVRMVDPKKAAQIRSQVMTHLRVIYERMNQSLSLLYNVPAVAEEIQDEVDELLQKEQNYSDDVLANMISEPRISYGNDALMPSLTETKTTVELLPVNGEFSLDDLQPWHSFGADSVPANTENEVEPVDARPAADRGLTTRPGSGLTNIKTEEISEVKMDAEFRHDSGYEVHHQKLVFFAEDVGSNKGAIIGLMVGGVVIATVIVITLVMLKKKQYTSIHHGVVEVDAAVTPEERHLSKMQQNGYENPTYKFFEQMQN

`COc1ccc2c(c1)oc1cccc(CN(C(=O)CCO[N+](=O)[O-])C(C)C)c12` showed an Activity (Rattus norvegicus [1]) of 1783 µg/g, an Activity (Rattus norvegicus [2]) of 0.84 g and an Activity (Rattus norvegicus [3]) of 156 nmol/g. For the same compound, the Activity (Rattus norvegicus [4]) was 160 nmol/g, the Activity (Rattus norvegicus [5]) was 830 µg/g and the Activity (Rattus norvegicus [6]) was 814 µg/g. For the same compound, the Activity (Rattus norvegicus [7]) was 84.8 µg/g, the Activity (Rattus norvegicus [8]) was 672 µg/g and the Activity (Rattus norvegicus [9]) was 178 pmol/mg/min. For the same compound, the Activity (Rattus norvegicus [10]) was 3320 µg/g, the Activity (Rattus norvegicus [11]) was 3365 µg/g and the Activity (Rattus norvegicus [12]) was 418 µg/g. The Activity (Rattus norvegicus [13]) was 2482 µg/g, the Activity (Rattus norvegicus [14]) was 8 g and the Activity (Rattus norvegicus [15]) was 264 g. For the same compound, the Activity (Rattus norvegicus [16]) was “Active”, the Activity [17] was 4.8% and the Activity [18] was “Active”. For the same compound, the inhibition [19] was “inactive”, the inhibition [20] was 19% and the inhibition [21] was “Active”. The Activity (PC-12) was “Dose-dependent effect” and the Time (Rattus norvegicus [22]) was 175 s.
